Data: paper PMC12782866 (Biomolecules & Therapeutics, 2025)
“Also recorded” adds a separate entry of the source.

What was measured:
[1] = Comparative 14-day repeated-dose toxicity study with BAY964; type: in vivo, male ICR mice; conditions: for exposure multiple: reference not defined
In short: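 Male ICR mice were dosed orally once daily for 14 days under GLP. Prodrug arm: 30, 100 or 300 mg/kg in 0.1% kolliphor EL (vehicle n=6; dose groups 6 main + 3 TK). Comparator arm: 30-1000 mg/kg, with 30 mg/kg given only as single-dose TK. Endpoints were clinical signs, body weight, food/water intake, haematology, serum chemistry, organ weights and H&E histopathology. TK was sampled on days 1 and 14.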

hERG channel = hERG channel (Homo sapiens, UniProt Q12809); assay: hERG channel inhibition, in vitro; type: biochemical; conditions: read-out: hERG IC50
hERG channel, sequence (Q12809 whole entry): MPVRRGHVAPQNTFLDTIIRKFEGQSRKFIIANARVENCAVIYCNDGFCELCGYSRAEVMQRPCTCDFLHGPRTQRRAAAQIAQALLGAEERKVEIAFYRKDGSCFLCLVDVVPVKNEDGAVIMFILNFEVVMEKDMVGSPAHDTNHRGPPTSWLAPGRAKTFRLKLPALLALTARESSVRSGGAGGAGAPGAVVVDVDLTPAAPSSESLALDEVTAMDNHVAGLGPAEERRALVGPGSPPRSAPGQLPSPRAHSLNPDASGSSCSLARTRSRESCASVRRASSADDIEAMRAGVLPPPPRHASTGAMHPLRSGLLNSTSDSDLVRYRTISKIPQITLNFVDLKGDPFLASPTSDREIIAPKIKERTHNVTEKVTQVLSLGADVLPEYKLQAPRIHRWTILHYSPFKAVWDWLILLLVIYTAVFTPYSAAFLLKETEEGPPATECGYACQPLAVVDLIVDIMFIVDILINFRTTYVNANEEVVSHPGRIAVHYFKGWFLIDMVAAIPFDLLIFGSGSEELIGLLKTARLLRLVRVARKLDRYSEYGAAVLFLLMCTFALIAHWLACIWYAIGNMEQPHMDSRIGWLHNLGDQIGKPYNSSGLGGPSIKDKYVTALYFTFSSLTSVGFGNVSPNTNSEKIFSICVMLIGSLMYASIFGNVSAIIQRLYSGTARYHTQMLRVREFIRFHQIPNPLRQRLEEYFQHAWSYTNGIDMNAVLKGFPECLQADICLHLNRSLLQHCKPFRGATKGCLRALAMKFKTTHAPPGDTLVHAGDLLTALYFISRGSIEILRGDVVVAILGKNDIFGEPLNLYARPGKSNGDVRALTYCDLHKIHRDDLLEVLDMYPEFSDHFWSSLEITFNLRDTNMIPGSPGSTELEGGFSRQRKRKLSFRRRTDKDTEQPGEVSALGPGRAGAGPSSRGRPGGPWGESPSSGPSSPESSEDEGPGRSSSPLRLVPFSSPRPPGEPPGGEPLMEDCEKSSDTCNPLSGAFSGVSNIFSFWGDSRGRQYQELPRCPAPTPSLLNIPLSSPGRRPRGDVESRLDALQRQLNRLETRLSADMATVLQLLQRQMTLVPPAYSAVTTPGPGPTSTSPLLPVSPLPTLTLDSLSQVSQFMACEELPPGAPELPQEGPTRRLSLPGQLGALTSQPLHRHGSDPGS

Compound: C[C@@H](CO)NC(=O)c1cc(-c2ccc(Cl)cc2)nn(-c2cnn(C)c2)c1=O [BAY964]
- toxicological findings ([1]; 100 mg/kg, 14 days): MCHC ↓, TG ↓, liver, spleen
- exposure multiple ([1]; 100 mg/kg): 1.9 ×
- toxicological findings ([1]; 300 mg/kg, 14 days): liver, spleen; hematological changes
- exposure multiple ([1]; 300 mg/kg): 3.6 ×
- toxicological findings ([1]; 1000 mg/kg, 14 days): gastrointestinal, liver, spleen, kidney lesions
- exposure multiple ([1]; 1000 mg/kg): 7.0 ×
- Target organ ([1]; 100-1000 mg/kg, 14 days): liver, spleen, gastrointestinal tract, and kidney; also recorded: Liver, spleen, GI tract, kidney
- IC50 (hERG channel): > 10 µM
